Measured values collected from several papers.
Protocols differ between the studies behind these lines. pEC50, pIC50, pKd: −log10 of the molar value.
Tumor necrosis factor receptor superfamily member 9: Tumor necrosis factor receptor superfamily member 9 (Homo sapiens, UniProt Q07011)
CSF1R: Macrophage colony-stimulating factor 1 receptor (CSF1R, Homo sapiens, UniProt P07333)

CCCC[C@@H]1NC(=O)[C@H](Cc2ccc(O)cc2)NC(=O)[C@@H]2CCCN2C(=O)[C@H](CC(=O)O)NC(=O)[C@H](C)NC(=O)[C@H](Cc2ccccc2)NC(=O)[C@@H]2CSCCC(=O)N3CN(CN(C3)C(=O)CCSC[C@@H](C(=O)N[C@@H](CNC(=O)CCc3cn(CCOCCOCCOCCOCCOCCOCCOCCOCCOCCOCCOCCOCCC(=O)NCCC(=O)N(C)CC(=O)N(C)CC(=O)N(C)CC(=O)N(C)CC(=O)N(C)CC(=O)N(C)CC(=O)N(C)CC(=O)N(C)CC(=O)N(C)CC(=O)N(C)CC(=O)NCCCC[C@@H]4NC(=O)[C@H](Cc5cccc6ccccc56)NC(=O)[C@@H]5CCCN5C(=O)[C@@H](NC(C)=O)CSCCC(=O)N5CN6CN(C5)C(=O)CCSC[C@H](NC4=O)C(=O)N[C@@H](CCSC)C(=O)N[C@@H](CCCCNC(=N)N)C(=O)N[C@@H](CC(=O)O)C(=O)N[C@@H](Cc4c[nH]c5ccccc45)C(=O)N[C@@H](CO)C(=O)N[C@@H]([C@@H](C)O)C(=O)N4CCC[C@H]4C(=O)N4C[C@H](O)C[C@H]4C(=O)N[C@@H](Cc4c[nH]c5ccccc45)C(=O)N[C@H](C(N)=O)CSCCC6=O)nn3)C(N)=O)NC1=O)C(=O)CCSC[C@H](NC(C)=O)C(=O)N[C@@H](CC(C)(C)C)C(=O)N1CCC[C@H]1C(=O)N[C@@H](CCC(=O)O)C(=O)N[C@H](C)C(=O)N1CCC[C@H]1C(=O)N[C@@H](Cc1ccc(O)cc1)C(=O)N2 — pKd (Tumor necrosis factor receptor superfamily member 9; binding; SPR): 8.29
Cc1cnc(-c2ccc(-c3ccc(NC(=O)Nc4c(F)cc(F)cc4F)cc3F)c3c2C(=O)NC3)[nH]1 — pKd (Serine/threonine-protein kinase 4 (STK4, Homo sapiens, UniProt Q13043); binding; competition with immobilised ligand): 8.89
CC(C)C[C@H](NC(=O)[C@H](Cc1ccccc1)NC(=O)[C@H](Cc1ccc(O)cc1)NC(=O)CNC(=O)[C@H](CCCNC(=N)N)NC(=O)[C@H](CO)NC(=O)[C@H](CCC(N)=O)NC(=O)[C@H](CO)NC(=O)[C@H](C)NC(=O)[C@H](Cc1ccccc1)NC(=O)[C@@H]1CCCN1C(=O)[C@H](CO)NC(=O)[C@H](CCC(N)=O)NC(=O)[C@H](Cc1ccccc1)NC(=O)[C@H](CCC(=O)O)NC(=O)[C@H](CCC(=O)O)NC(=O)[C@H](CC(=O)O)NC(=O)[C@@H](NC(=O)[C@H](CCCNC(=N)N)NC(=O)[C@@H](N)Cc1ccccc1)C(C)C)C(=O)N[C@@H](Cc1ccccc1)C(=O)N[C@@H](CCCNC(=N)N)C(=O)N1CCC[C@H]1C(=O)N[C@@H](CCCNC(=N)N)C(=O)N[C@@H](CC(N)=O)C(N)=O — pEC50 (Neuromedin-U receptor 2 (NMUR2, Homo sapiens, UniProt Q9GZQ4); inositol phosphate; agonist): 9.78
CCCC[C@@H]1NC(=O)[C@H](Cc2ccc(O)cc2)NC(=O)[C@@H]2CCCN2C(=O)[C@H](CC(=O)O)NC(=O)[C@H](C)NC(=O)[C@H](Cc2ccccc2)NC(=O)[C@@H]2CSCCC(=O)N3CN(CN(C3)C(=O)CCSC[C@@H](C(=O)N[C@@H](C)C(N)=O)NC1=O)C(=O)CCSC[C@H](NC(C)=O)C(=O)N[C@@H](CC(C)(C)C)C(=O)N1CCC[C@H]1C(=O)N[C@@H](CCC(=O)O)C(=O)N[C@H](CCCCNC(=O)CCc1cn(CCOCCOCCOCCOCCOCCC(=O)N[C@H]3CSCCC(=O)N4CN5CN(C4)C(=O)CCSC[C@H](NC(=O)[C@@H](CC(=O)O)NC(=O)[C@H](Cc4cccc6ccccc46)NC(=O)[C@@H]4CCCN4C3=O)C(=O)N[C@@H](CCSC)C(=O)N[C@@H](CCCCNC(=N)N)C(=O)N[C@@H](CC(=O)O)C(=O)N[C@@H](Cc3c[nH]c4ccccc34)C(=O)N[C@@H](CO)C(=O)N[C@@H]([C@@H](C)O)C(=O)N3CCC[C@H]3C(=O)N3C[C@H](O)C[C@H]3C(=O)N[C@@H](Cc3c[nH]c4ccccc34)C(=O)N[C@H](C(N)=O)CSCCC5=O)nn1)C(=O)N1CCC[C@H]1C(=O)N[C@@H](Cc1ccc(O)cc1)C(=O)N2 — pKd (Tumor necrosis factor receptor superfamily member 9; binding; SPR): 8.47
CNC(=O)c1cc2c(Oc3ccc(NC(=O)C4(C(=O)Nc5ccc(F)cc5)CC4)cc3)ccnc2cc1OC — pIC50 (CSF1R; enzyme activity; inhibitor; radiometric): 7.96
Cc1cc2nc3c(=O)[nH]c(=O)nc-3n(C[C@H](O)[C@H](O)[C@H](O)COP(=O)(O)OP(=O)(O)OC[C@H]3O[C@@H](n4cnc5c(N)ncnc54)[C@H](O)[C@@H]3O)c2cc1C — pKd (Heterogeneous nuclear ribonucleoprotein H3 (Homo sapiens, UniProt P31942); binding; lysate): 7.72
CC/C=C\C/C=C\C/C=C\C/C=C\C/C=C\C/C=C\CCC(=O)O — pKd (Nuclear receptor subfamily 4 group A member 2 (Homo sapiens, UniProt P43354); binding): 4.52
COc1ccc(OC(=O)N(CC(=O)O)Cc2ccc(OCCc3nc(-c4ccccc4)oc3C)cc2)cc1 — pEC50 (Peroxisome proliferator-activated receptor alpha (PPARA, Homo sapiens, UniProt Q07869); reporter gene; agonist; luciferase): 5.19
CC#CC(=O)N1CC[C@@H](n2cc(-c3ccc(Oc4c(F)cccc4F)cc3)c3c(N)n[nH]c(=O)c32)C1 — pKd (Tyrosine-protein kinase JAK3 (JAK3, Homo sapiens, UniProt P52333); binding; competition with immobilised ligand): < 5.52
c1cncc(-c2cccc(Nc3nccc(NC4CCCCC4)n3)c2)c1 — pKd (CSF1R; binding; competition with immobilised ligand): 6.23
CCCC[C@@H]1NC(=O)[C@H](Cc2ccc(O)cc2)NC(=O)[C@@H]2CCCN2C(=O)[C@H](CC(=O)O)NC(=O)[C@H](C)NC(=O)[C@H](Cc2ccccc2)NC(=O)[C@@H]2CSCCC(=O)N3CN(CN(C3)C(=O)CCSC[C@@H](C(=O)N[C@@H](CNC(=O)Cn3cc(CCC(=O)NCCC(=O)N(C)CC(=O)N(C)CC(=O)N(C)CC(=O)N(C)CC(=O)N(C)CC(=O)N(C)CC(=O)N(C)CC(=O)N(C)CC(=O)N(C)CC(=O)N(C)CC(=O)N[C@H]4CSCCC(=O)N5CN6CN(C5)C(=O)CCSC[C@H](NC(=O)[C@@H](CC(=O)O)NC(=O)[C@H](Cc5cccc7ccccc57)NC(=O)[C@@H]5CCCN5C4=O)C(=O)N[C@@H](CCSC)C(=O)N[C@@H](CCCCNC(=N)N)C(=O)N[C@@H](CC(=O)O)C(=O)N[C@@H](Cc4c[nH]c5ccccc45)C(=O)N[C@@H](CO)C(=O)N[C@@H]([C@@H](C)O)C(=O)N4CCC[C@H]4C(=O)N4C[C@H](O)C[C@H]4C(=O)N[C@@H](Cc4c[nH]c5ccccc45)C(=O)N[C@H](C(N)=O)CSCCC6=O)nn3)C(N)=O)NC1=O)C(=O)CCSC[C@H](NC(C)=O)C(=O)N[C@@H](CC(C)(C)C)C(=O)N1CCC[C@H]1C(=O)N[C@@H](CCC(=O)O)C(=O)N[C@H](C)C(=O)N1CCC[C@H]1C(=O)N[C@@H](Cc1ccc(O)cc1)C(=O)N2 — pKd (Tumor necrosis factor receptor superfamily member 9; binding; SPR): 8.31
Cc1cc(Nc2cc3ncccc3c(N[C@@H]3C[C@H]4CC[C@@H](C3)N4CCC#N)n2)n[nH]1 — pKd (CSF1R; binding; competition with immobilised ligand): 5.96
